Converted amounts (≈) assume the structure as drawn.
What was measured:
[1] = Cytotoxicity against human RXF 393NL cells at 0.1 ug/ml relative to control; format: functional
DU-145 [2] = experiment: Cytotoxicity against human DU145 cells; format: functional, cell-based
In short: (§1)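 Monolayer cell survival and proliferation assay, run within a panel of 36 human tumor cell lines; IC50 determined per cell line.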

[3] = Cytotoxicity against human MEXF 462NL cells at 0.01 ug/ml relative to control; format: functional
DU-145 [4] = experiment: Cytotoxicity against human DU145 cells at 0.001 ug/ml relative to control; format: functional
[5] = Cytotoxicity against human MAXF 401NL cells at 0.01 ug/ml relative to control; format: functional
[6] = Cytotoxicity against human RXF 486L cells at 0.01 ug/ml relative to control; format: functional
OVCAR-3 [7] = experiment: Cytotoxicity against human OVCAR3 cells at 1 ug/ml relative to control; format: functional
[8] = Cytotoxicity against human RXF 486L cells at 0.001 ug/ml relative to control; format: functional
[9] = Cytotoxicity against human PC3M cells at 0.01 ug/ml relative to control; format: functional, PC-3M
[10] = Cytotoxicity against human OVXF 1619L cells at 10 ug/ml relative to control; format: functional
[11] = Cytotoxicity against human LXFA 629L cells at 0.001 ug/ml relative to control; format: functional
[12] = Cytotoxicity against human CNXF 498NL cells; format: functional, cell-based; in short: as §1
[13] = Cytotoxicity against human RXF 1781L cells; format: functional, cell-based
In short: (§2)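 Monolayer cell survival and proliferation assay run across a panel of 36 human tumor cell lines, with IC50 determined from the resulting growth data.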

[14] = Cytotoxicity against human LXFA 289L cells; format: functional, cell-based
In short: (§3)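 Monolayer cell survival and proliferation assay run across a panel of 36 human tumour cell lines; IC50 values determined.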

MCF7 [15] = experiment: Cytotoxicity against human MCF7 cells at 10 ug/ml relative to control; format: functional
[16] = Cytotoxicity against human BXF 1218L cells at 0.1 ug/ml relative to control; format: functional
DU-145 [17] = experiment: Cytotoxicity against human DU145 cells at 10 ug/ml relative to control; format: functional
[18] = Cytotoxicity against human RXF 486L cells at 10 ug/ml relative to control; format: functional
MCF7 [19] = experiment: Cytotoxicity against human MCF7 cells at 1 ug/ml relative to control; format: functional
[20] = Cytotoxicity against human PC3M cells at 0.001 ug/ml relative to control; format: functional, PC-3M
[21] = Cytotoxicity against human MEXF 514L cells; format: functional, cell-based; in short: as §2
[22] = Cytotoxicity against human LXFA 526L cells; format: functional, cell-based; in short: as §3
[23] = Cytotoxicity against human MEXF 276L cells at 0.1 ug/ml relative to control; format: functional, MEXF276L
[24] = Cytotoxicity against human UXF 1138L cells at 0.01 ug/ml relative to control; format: functional
[25] = Cytotoxicity against human MEXF 514L cells at 0.001 ug/ml relative to control; format: functional
[26] = Cytotoxicity against human PC3M cells; format: functional, cell-based; conditions: PC-3M; in short: as §2
[27] = Cytotoxicity against human PAXF 1657L cells at 10 ug/ml relative to control; format: functional
[28] = Cytotoxicity against human CNXF 498NL cells at 1 ug/ml relative to control; format: functional
[29] = Cytotoxicity against human MEXF 520L cells; format: functional, cell-based; in short: as §2
PANC-1 = experiment: Cytotoxicity against human PANC1 cells; format: functional, cell-based; in short: as §2
HT-29 = experiment: Cytotoxicity against human HT-29 cells at 0.01 ug/ml relative to control; format: functional
[30] = Cytotoxicity against human LXFL 1121L cells at 10 ug/ml relative to control; format: functional
[31] = Cytotoxicity against human MEXF 276L cells at 0.01 ug/ml relative to control; format: functional, MEXF276L
[32] = Cytotoxicity against human MEXF 520L cells at 10 ug/ml relative to control; format: functional
[33] = Cytotoxicity against human LXFA 526L cells at 0.1 ug/ml relative to control; format: functional
[34] = Cytotoxicity against human MEXF 394NL cells at 0.001 ug/ml relative to control; format: functional
[35] = Cytotoxicity against human RXF 1781L cells at 10 ug/ml relative to control; format: functional
[36] = Cytotoxicity against human MEXF 520L cells at 0.01 ug/ml relative to control; format: functional
[37] = Cytotoxicity against human LXFA 629L cells at 10 ug/ml relative to control; format: functional
[38] = Cytotoxicity against human OVXF 899L cells at 10 ug/ml relative to control; format: functional
[39] = Cytotoxicity against human RXF 1781L cells at 1 ug/ml relative to control; format: functional
[40] = Cytotoxicity against human BXF 1218L cells; format: functional, cell-based; in short: as §1
[41] = Cytotoxicity against human RXF 393NL cells at 0.01 ug/ml relative to control; format: functional
[42] = Cytotoxicity against human GXF251L cells at 1 ug/ml relative to control; format: functional
[43] = Cytotoxicity against human RXF 393NL cells at 0.001 ug/ml relative to control; format: functional
[44] = Cytotoxicity against human PAXF 1657L cells at 1 ug/ml relative to control; format: functional
[45] = Cytotoxicity against human RXF 486L cells; format: functional, cell-based; in short: as §2
[46] = Cytotoxicity against human MAXF 401NL cells at 0.1 ug/ml relative to control; format: functional
[47] = Cytotoxicity against human BXF 1218L cells at 0.001 ug/ml relative to control; format: functional
OVCAR-3 [48] = experiment: Cytotoxicity against human OVCAR3 cells at 0.001 ug/ml relative to control; format: functional
[49] = Cytotoxicity against human MEXF 520L cells at 0.001 ug/ml relative to control; format: functional
[50] = Cytotoxicity against human OVXF 899L cells at 0.001 ug/ml relative to control; format: functional
[51] = Cytotoxicity against human MEXF 276L cells; format: functional, cell-based; conditions: MEXF276L; in short: as §2
DU-145 [52] = experiment: Cytotoxicity against human DU145 cells at 0.01 ug/ml relative to control; format: functional

Molecule `C=C1[C@@H](O)[C@H]2O[C@@]2(C[C@H]2C(C)=CC[C@H]3C(C)(C)CCC[C@]23C)[C@@H](O)[C@H]1O` [EPOXYPHOLAMIN D] has an Activity [1] of 134%, an IC50 (DU-145 [2]) of 8.99 µM and an IC70 (DU-145 [2]) of 5.88 µg/mL (≈ 16.2 µM). For the same molecule, the IC90 (DU-145 [2]) was 10.6 µg/mL (≈ 29.3 µM), the Activity [3] was 122% and the Activity (DU-145 [4]) was 91%. The Activity [5] was 110%, the Activity [6] was 99% and the Activity (OVCAR-3 [7]) was 43%. For the same molecule, the Activity [8] was 95%, the Activity [9] was 101% and the Activity [10] was 10%. The Activity [11] was 96%, the IC50 [12] was 3.45 µM and the IC70 [12] was 3.09 µg/mL (≈ 8.53 µM). For the same molecule, the IC90 [12] was 7.63 µg/mL (≈ 21 µM), the IC50 [13] was 11.8 µM and the IC70 [13] was 7.69 µg/mL (≈ 21.2 µM). For the same molecule, the IC90 [13] was 13.8 µg/mL (≈ 38 µM), the IC50 [14] was 18.5 µM and the IC70 [14] was 13.9 µg/mL (≈ 38.3 µM). The IC90 [14] was 28.9 µg/mL (≈ 79.6 µM), the Activity (MCF7 [15]) was 5% and the Activity [16] was 104%. The Activity (DU-145 [17]) was 12%, the Activity [18] was 10% and the Activity (MCF7 [19]) was 68%. The Activity [20] was 120%, the IC50 [21] was 11.6 µM and the IC70 [21] was 6.57 µg/mL (≈ 18.1 µM). For the same molecule, the IC90 [21] was 10.2 µg/mL (≈ 28.2 µM), the IC50 [22] was 13.5 µM and the IC70 [22] was 7.76 µg/mL (≈ 21.4 µM). It also gave an IC90 [22] of 12.3 µg/mL (≈ 33.9 µM), an Activity [23] of 98% and an Activity [24] of 107%. For the same molecule, the Activity [25] was 119%, the IC50 [26] was 0.72 µM and the IC70 [26] was 0.605 µg/mL (≈ 1.67 µM). The IC90 [26] was 4.12 µg/mL (≈ 11.4 µM), the Activity [27] was 9% and the Activity [28] was 55%. The IC50 [29] was 7.67 µM, the IC70 [29] was 4.91 µg/mL (≈ 13.6 µM) and the IC90 [29] was 8.68 µg/mL (≈ 23.9 µM). The IC50 (PANC-1) was 5.43 µM, the IC70 (PANC-1) was 4.2 µg/mL (≈ 11.6 µM) and the IC90 (PANC-1) was 8.93 µg/mL (≈ 24.6 µM). The Activity (HT-29) was 113%, the Activity [30] was 5% and the Activity [31] was 98%. For the same molecule, the Activity [32] was 5%, the Activity [33] was 115% and the Activity [34] was 97%. For the same molecule, the Activity [35] was 21%, the Activity [36] was 96% and the Activity [37] was 6%. The Activity [38] was 12%, the Activity [39] was 100% and the IC50 [40] was 1.43 µM. It also gave an IC70 [40] of 0.969 µg/mL (≈ 2.67 µM), an IC90 [40] greater than 10 µg/mL and an Activity [41] of 126%. For the same molecule, the Activity [42] was 41%, the Activity [43] was 98% and the Activity [44] was 73%. For the same molecule, the IC50 [45] was 7.67 µM, the IC70 [45] was 5.27 µg/mL (≈ 14.5 µM) and the IC90 [45] was 10 µg/mL (≈ 27.6 µM). It also gave an Activity [46] of 110%, an Activity [47] of 106% and an Activity (OVCAR-3 [48]) of 100%. For the same molecule, the Activity [49] was 97%, the Activity [50] was 103% and the IC50 [51] was 4.69 µM. The IC70 [51] was 5.54 µg/mL (≈ 15.3 µM), the IC90 [51] was 18.1 µg/mL (≈ 49.8 µM) and the Activity (DU-145 [52]) was 76%.

— ChEMBL document CHEMBL1649383, “Mode of action of epoxyphomalins A and B and characterization of related metabolites from the marine-derived fungus Paraconiothyrium sp” (J Nat Prod, 2010)
